Results published in ChEMBL document CHEMBL3739420, “Benzoxazolone Carboxamides as Potent Acid Ceramidase Inhibitors: Synthesis and Structure-Activity Relationship (SAR) Studies” (J Med Chem, 2015).
Calls of active or inactive are those of the source. No cut-off for these calls is given here.

Tests used:
[1] = Stability in 1 % DMSO containing phosphate-buffered solution assessed as half life at 10 uM at pH 7.4 under shaking by UPLC method; format: physicochemical; details: for half-life at 10 µM: phosphate-buffered solution, pH 7.4; for t1/2: buffer, pH 7.4, 10 µM
Method in brief: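 Compound incubated at 10 μM in PBS pH 7.4; half-life derived by fitting the decay profile.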

[2] = Chemical stability in AC assay buffer at 10 uM at pH 4.5 under shaking by UPLC method; format: physicochemical; details: pH 4.5, 10 µM
Acid ceramidase = molecular target: T1, Acid ceramidase (Homo sapiens, UniProt Q13510); assay: Inhibition of recombinant human acid ceramidase expressed in HEK293 cells using N-[(1S,2R)-2-hydroxy-1-(hydroxymethyl)-4-(2-oxochromen-7-yl)-oxybutyl]dodecanamide substrate preincubated for 10 mins; format: cell-based
T1 sequence (Q13510 whole entry): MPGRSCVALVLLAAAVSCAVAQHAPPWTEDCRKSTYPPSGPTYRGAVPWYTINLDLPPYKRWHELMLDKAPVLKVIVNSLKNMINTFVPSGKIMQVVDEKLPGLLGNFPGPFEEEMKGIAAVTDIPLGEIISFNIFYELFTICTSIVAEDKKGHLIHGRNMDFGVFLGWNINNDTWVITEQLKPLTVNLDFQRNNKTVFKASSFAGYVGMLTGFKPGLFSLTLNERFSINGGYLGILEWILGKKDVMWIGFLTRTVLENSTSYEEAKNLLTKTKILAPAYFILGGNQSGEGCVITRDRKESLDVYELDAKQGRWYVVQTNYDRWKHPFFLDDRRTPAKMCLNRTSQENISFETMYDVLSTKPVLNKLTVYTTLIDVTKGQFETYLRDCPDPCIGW
Method in brief: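 AC-enriched lysosomal lysate from HEK293 cells stably expressing human AC, preincubated 10 min with compound. Coumarin-linked dodecanamide substrate then added at 5 μM final and incubated 3 h at 37 °C. Reaction stopped with MeOH, then NaIO4 at pH 10.6 for 2 h at 37 °C in the dark; umbelliferone fluorescence read at 355/460 nm. IC50 from nonlinear regression; mean of ≥2 determinations.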

[3] = molecular target: T2, Acid ceramidase (Homo sapiens) (UniProt Q13510); assay: Inhibition of recombinant human acid ceramidase expressed in HEK293 cells at 5 uM using N-[(1S,2R)-2-hydroxy-1-(hydroxymethyl)-4-(2-oxochromen-7-yl)-oxybutyl]dodecanamide substrate preincubated for 10 mins; format: cell-based
T2 sequence (whole entry): T1 sequence (Q13510 whole entry)

Mus musculus [4] = assay: Inhibition of acid ceramidase in C57BL/6 mouse cerebral cortex at 10 mg/kg, ip after 24 hrs by bicinchoninic acid based protein assay; format: functional, organism-based
Method in brief: (§1)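 Male C57BL/6 mice dosed ip at 10 mg/kg in 15% PEG/15% Tween-80/70% saline; lung and cerebral cortex collected 30 min–24 h after dosing. Lysosomal extracts were prepared by sonication and differential centrifugation, then incubated at pH 4.5 with 50 μM C12-ceramide for 1 h at 37 °C. Lauric acid product measured by UPLC–MS with an internal standard; activity expressed as % of vehicle; n = 6.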

Mus musculus [5] = assay: Inhibition of acid ceramidase in C57BL/6 mouse cerebral cortex assessed as changes in sphingolipid level at 10 mg/kg, ip by LC-MS method; format: functional, organism-based
Mus musculus [6] = assay: Inhibition of acid ceramidase in C57BL/6 mouse lung assessed as decrease in sphingosine level at 10 mg/kg, ip after 3 hrs by LC-MS method; format: functional, organism-based
Mus musculus [7] = assay: Inhibition of acid ceramidase in C57BL/6 mouse lung assessed as increase in ceramide level at 10 mg/kg, ip upto 6 hrs by LC-MS method; format: functional, organism-based
Mus musculus [8] = assay: Inhibition of acid ceramidase in C57BL/6 mouse lung assessed as decrease in sphingosine-1-phosphate level at 10 mg/kg, ip after 3 hrs by LC-MS method; format: functional, organism-based
Mus musculus [9] = assay: Inhibition of acid ceramidase in C57BL/6 mouse lung assessed as increase in dihydroceramide level at 10 mg/kg, ip upto 6 hrs by LC-MS method; format: functional, organism-based
Mus musculus [10] = assay: Inhibition of acid ceramidase in C57BL/6 mouse lung at 10 mg/kg, ip after 24 hrs by bicinchoninic acid based protein assay; format: functional, organism-based; method in brief: as §1

Row | Compound | half-life at 10 µM [1] | IC50 (Acid ceramidase; read-out: IC50) | also measured
1 | O=C(NCCc1ccccc1)n1c(=O)oc2ccccc21 | – | 121 nM | –
2 | CN(CCNC(=O)n1c(=O)oc2ccccc21)Cc1ccccc1 | – | – | inhibition [3]: inactive
3 | COc1ccc(-c2ccc3c(c2)oc(=O)n3C(=O)NCCCCc2ccccc2)cc1 | 2.2 h | – | –
4 | O=C(NCCOCc1ccccc1)n1c(=O)oc2ccccc21 | – | 649 nM | –
5 | O=C(NCCCCc1cccs1)n1c(=O)oc2ccccc21 | – | 37 nM | –
6 | Cc1cccc2oc(=O)n(C(=O)NCCCCc3ccccc3)c12 | – | – | IC50 (Acid ceramidase; hek293): ND(Unstable)
7 | O=C(NCCCCc1ccccc1)n1c(=O)oc2ccccc21 | – | – | t1/2 [1]: 0.75 h
8 | O=C(NCCCCc1ccccc1)n1c(=O)oc2ccc([N+](=O)[O-])cc21 | – | – | Stability [2]: Stable
9 | O=C(NCCCCc1ccccc1)n1c(=O)oc2cc(Cl)c(Cl)cc21 | 0.917 h | – | –
10 | O=C(NCCCCc1ccccc1)n1c(=O)oc2cc([N+](=O)[O-])ccc21 | – | – | Stability [2]: Stable
11 | O=C(NCCCCc1ccccc1)n1c(=O)oc2cccc(Br)c21 | – | – | IC50 (Acid ceramidase; hek293): ND(Unstable)
12 | Cc1ccc(CCCCNC(=O)n2c(=O)oc3ccccc32)cc1 | – | 25 nM | –
13 | O=C(NCCCCc1ccccc1)n1c(=O)oc2cc(Cl)ccc21 | 0.967 h | – | inhibition (Mus musculus [4]): Active; inhibition (Mus musculus [5]): inactive; Stability [2]: Stable; inhibition (Mus musculus [6]): Active; inhibition (Mus musculus [7]): Active; inhibition (Mus musculus [8]): Active; inhibition (Mus musculus [9]): Active; inhibition (Mus musculus [10]): Active
14 | O=C(NCCCCc1ccccc1)n1c(=O)oc2cc(Br)ccc21 | – | – | IC50 (Acid ceramidase; hek293, read-out: IC50): 31 nM; t1/2 [1]: 0.4 h
15 | O=C(NCCCCc1ccc([N+](=O)[O-])cc1)n1c(=O)oc2ccccc21 | – | 312 nM | –
16 | O=C(NCCSCc1ccccc1)n1c(=O)oc2ccccc21 | – | 65 nM | –

Further lines, with some results ahead:

Row | half-life at 10 µM [1] | IC50 (Acid ceramidase; read-out: IC50) | Compound | also measured
17 | 4.57 h | – | O=C(c1ccc(Cl)cc1)c1ccc2c(c1)oc(=O)n2C(=O)NCCCCc1ccccc1 | Stability [2]: Stable
18 | > 5 h | – | O=C(NCCCCc1ccccc1)n1c(=O)oc2c(-c3ccccc3)cccc21 | –
19 | – | 51 nM | O=C(NCCCCCCc1ccccc1)n1c(=O)oc2ccccc21 | –
20 | – | 24 nM | O=C(c1ccccc1)c1ccc2oc(=O)n(C(=O)NCCCCc3ccccc3)c2c1 | –
21 | 2.93 h | 67 nM | COc1ccc(-c2ccc3oc(=O)n(C(=O)NCCCCc4ccccc4)c3c2)cc1 | –
22 | > 5 h | – | O=C(NCCCCc1ccccc1)n1c(=O)oc2cc(-c3ccccc3)ccc21 | –
23 | > 5 h | – | O=C(NCCCCc1ccccc1)n1c(=O)oc2ccc(-c3ccc(F)cc3)cc21 | –
24 | – | 15 nM | O=C(NCCCCc1ccccc1)n1c(=O)oc2ccc(Cl)cc21 | –
25 | 1.63 h | – | O=C(c1ccccc1)c1ccc2c(c1)oc(=O)n2C(=O)NCCCCc1ccccc1 | Stability [2]: Stable
26 | – | 18 nM | O=C(NCCCCc1ccccc1)n1c(=O)oc2ccc(C(F)(F)F)cc21 | –
27 | 4.93 h | 42 nM | O=C(NCCCCc1ccccc1)n1c(=O)oc2ccc(-c3ccccc3)cc21 | Stability [2]: Stable
28 | – | 71 nM | O=C(NCCCCc1ccc2ccccc2c1)n1c(=O)oc2ccccc21 | –
29 | – | 12 nM | O=C(NCCCCc1ccccc1)n1c(=O)oc2ccc(F)cc21 | –
30 | > 5 h | – | O=C(NCCCCc1ccccc1)n1c(=O)oc2cc(-c3ccc(F)cc3)ccc21 | –
31 | – | 31 nM | O=C(NCCCCc1ccccc1)n1c(=O)oc2cc(F)ccc21 | –
32 | 0.117 h | – | O=C(NCCCCc1ccccc1)n1c(=O)oc2cccc(-c3ccccc3)c21 | –
